Cav32 inh: inhibitors of human Cav3.2 T-type calcium channel; actives 4% (n = 100,000); B-score at 10 µM; Cav3.2-expressing cells, Fluo-4 calcium fluorescence FDSS; stronger effect = lower value; AID 449739;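 active = single-dose well whose peak fluorescence ratio is a statistical outlier from its plate by either plate-standardised score or position-corrected B-score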
CYP2C9 act: CYP2C9 (human) activation; actives 1.4% (n = 96,000); activation factor at 5 µM; recombinant CYP2C9, luciferin-H conversion, luminescence; stronger effect = higher value; factor 1 = untreated enzyme, 0 = blocked; AID 1024; P11712;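 active = activation factor of 2 or more for CYP2C9 at a 5 µM dose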
Target sequence (P11712 whole entry, looked up): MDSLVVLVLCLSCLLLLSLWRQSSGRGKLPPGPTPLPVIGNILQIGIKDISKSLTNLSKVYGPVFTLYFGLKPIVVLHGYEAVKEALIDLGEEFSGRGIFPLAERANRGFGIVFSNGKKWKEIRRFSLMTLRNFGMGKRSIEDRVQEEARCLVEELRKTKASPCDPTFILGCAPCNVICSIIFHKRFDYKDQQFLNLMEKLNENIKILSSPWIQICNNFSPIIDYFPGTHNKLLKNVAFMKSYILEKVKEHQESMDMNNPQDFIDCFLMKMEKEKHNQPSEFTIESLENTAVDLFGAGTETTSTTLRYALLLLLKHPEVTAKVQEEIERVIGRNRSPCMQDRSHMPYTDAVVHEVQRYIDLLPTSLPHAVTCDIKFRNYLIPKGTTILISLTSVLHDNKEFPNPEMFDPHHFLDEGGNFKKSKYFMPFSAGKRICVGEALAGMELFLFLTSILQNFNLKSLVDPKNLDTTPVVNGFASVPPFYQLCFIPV
CYP2C19 inh: inhibitors of human CYP2C19 | P33261 | CYP2C19 Supersomes, luciferin-H EGE luminescence, 30 min | inhibition, % at 5 µM | actives 21% (n = 96,000);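 active = CYP2C19 inhibition above a set limit at 5 µM in the primary screen, cut at about 50% in these data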
HIV Rev-RRE inh: inhibitors of HIV-1 Rev-RRE RNA interaction; Rev peptide-RRE RNA binding, FRET; actives 0.79% (n = 97,000); AID 704; inhibition, % at 8 µM;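 active = inhibition above the screen-wide mean plus 3 SD, cut at about 35% in these data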
Target sequence (P05866 whole entry, looked up): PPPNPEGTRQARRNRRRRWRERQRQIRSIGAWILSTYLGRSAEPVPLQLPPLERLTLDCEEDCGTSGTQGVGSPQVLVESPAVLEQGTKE
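Test system: Cy5-tagged RRE RNA duplex with fluorescein-tagged Rev peptide | Read-out: % inhibition of FRET ratio versus controls | Probe or stimulus: Labelled Rev peptide | Incubation: 5 min RNA-compound premix plus 15 min binding step, 25 °C | Technique: FRET fluorescence readout | Benchmarks: DMSO low control, neomycin B high control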
CYP2C19 act: activators of human cytochrome P450 2C19; recombinant CYP2C19, luciferin-H EGE luminescence; stronger effect = higher value; 0 = fully inhibited enzyme, 1 = untreated enzyme; P33261; activation factor at 5 µM; 96,000 tested, under 10 active;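 active = activation factor of at least 2 at 5 µM in the primary screen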
CYP2C9 inh: inhibitors of human CYP2C9. P11712. CYP2C9 Supersomes, luciferin-H conversion, luminescence. inhibition, % at 5 µM. actives 20% (n = 96,000);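 active = blocking of liver enzyme CYP2C9 beyond about 50% at 5 µM, limit read from the data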
Of the large screens only hits and unclear results are named; the others gave an inactive call. Shown are actives, neighbours in structure and some others; about 27% of the full set was active somewhere.

COCCOC(=O)C(C#N)c1nc2ccccc2nc1N1CCN(Cc2ccccc2)CC1 (configuration not stated)	CYP2C19 inh 80, CYP2C9 inh 91 (no result: HIV Rev-RRE inh)
N#Cc1c(C(F)(F)F)cc(-c2ccccc2)nc1SCC(=O)Nc1sc2c(c1C#N)CCC2	CYP2C9 inh 71
Cc1cccc(OCCCn2ccnc2)c1	CYP2C19 inh 100, CYP2C9 inh 68
COc1cccc(-n2c(SCC#N)nnc2-c2cnccn2)c1	none
Nc1nc(SCC(=O)NCCCN2CCOCC2)nc2sc3c(c12)CCC3	none
Cc1cccc(-n2c(-c3csc(C)c3)n[nH]c2=S)c1	none
CCc1nc(C)cn1S(=O)(=O)c1cc(Br)c(C)cc1OC	CYP2C19 inh 61, CYP2C9 inh 58 (no result: Cav32 inh)
COc1cccc(-c2nn(-c3ccccc3)cc2/C=C\C(=O)c2cccs2)c1	CYP2C9 inh 58
N#Cc1cccc(NC(=O)Nc2cccs2)c1	CYP2C9 inh 83.8
COc1cc(C(=O)Oc2cccc(C=O)c2)cc(OC)c1OC	none
COCCn1nnnc1C(c1ccc(Cl)cc1)N1CCSCC1 (configuration not stated)	CYP2C19 inh 79
Cc1cc(OCC(=O)c2ccc(F)cc2)ccc1N1C(=O)CCC1=O	none
CCOC(=O)N1CCN(C(=O)CSCC(=O)N=c2sc3ccccc3n2C)CC1	none
CCOC(=O)c1c(C)[nH]c(C(=O)C(C)OC(=O)c2oc3ccccc3c2COC)c1C (configuration not stated)	none
COCCN1Cc2cccc(C(=O)NCc3cccnc3)c2C1=O	CYP2C19 inh 78.3
O=C(Nc1ccccc1C(=O)NC1CCCC1)NC1CCCC1	none
O=C(COC(=O)c1cccc(S(=O)(=O)N2CCN(c3ccccc3)CC2)c1)NCc1ccco1	CYP2C19 inh 77.9
O=C(CCc1ccccc1)NNC(=S)NC(=O)c1ccc(Cl)cc1	Cav32 inh -3.7
c1cnc2ccc(C(c3nnnn3C3CCCCC3)N3CCCCC3)cc2c1 (configuration not stated)	Cav32 inh -4.7 (no result: CYP2C9 act, CYP2C19 inh, CYP2C19 act, CYP2C9 inh)
COC(=O)c1ccccc1NC(=O)c1cccc(COc2ccccc2Cl)c1	none
CCSc1nc2ccccc2n1CC(N)=O	none (no result: CYP2C9 act, CYP2C19 inh, CYP2C19 act, CYP2C9 inh)
O=C(c1ccco1)N(Cc1cc2ccccc2[nH]c1=O)CC1CCCO1 (configuration not stated)	none
COc1ccc(S(=O)(=O)N(CC(=O)N/N=C/c2cccs2)c2ccc(C)cc2)cc1OC	Cav32 inh -6.1, CYP2C19 inh 99
O=C(Nc1c(Cl)cccc1Cl)c1cc(=O)n(Cc2ccccc2)c(=O)[nH]1	none
COc1cccc(Nc2cc(C)nc3ccccc23)c1	none (no result: CYP2C9 act, CYP2C19 inh, CYP2C19 act, CYP2C9 inh)
COc1cccc(C(=O)N2CCN(S(C)(=O)=O)CC2)c1	none
Cc1cccc2nc(CSCc3ccco3)cn12	CYP2C19 inh 64
O=C(NCC1CCCO1)c1sc(=S)n2c1[nH]c(=O)c1ccc(C(=O)N3CCCCC3)cc12 (configuration not stated)	CYP2C9 inh 86
CCCCCCOc1ccc(OCC(O)CN2C(=O)NC(C)(C)C2=O)cc1 (configuration not stated)	none
CCOc1cc(C)c(S(=O)(=O)Nc2ccc(Cl)cn2)cc1C	CYP2C19 inh 78, CYP2C9 inh 95
CCCS(=O)(=O)N1CCCC(C(=O)NCC2CCCO2)C1 (configuration not stated)	none
COc1ccc(C)cc1NC(=O)CSc1nnc(CC(=O)Nc2ccccc2C)n1C	CYP2C19 inh 66
O=[N+]([O-])c1cc(-c2cnc3ccccc3n2)ccc1Oc1ccc(F)cc1	none
Cc1nnc(N2CCN(c3ccccc3)CC2)c2nn(-c3ccccc3F)c(C)c12	none (no result: Cav32 inh, CYP2C9 act, CYP2C19 inh, CYP2C19 act, CYP2C9 inh)
Brc1ccc(-c2nc(-c3ccccn3)no2)o1	CYP2C19 inh 62
O=C(CCN1CCCCC1)NCC1OCCc2ccccc21 (configuration not stated)	CYP2C19 inh 86
O=C(Nc1cccc(NC(=O)c2cccs2)c1)c1ccco1	none
O=C(C1CC(c2ccc(F)cc2)=NO1)N1CCCCC1 (configuration not stated)	none (no result: CYP2C9 act, CYP2C19 inh, CYP2C19 act, CYP2C9 inh)
NC(=O)CC(NC(=O)Cc1cccc2ccccc12)c1ccc(NCc2ccc(F)c(F)c2)c([N+](=O)[O-])c1 (configuration not stated)	none (no result: CYP2C9 act, CYP2C19 inh, HIV Rev-RRE inh, CYP2C19 act, CYP2C9 inh)
CCC(C)(C)n1nnnc1C(c1cc2cc(C)ccc2[nH]c1=O)N1CCCc2ccccc21 (configuration not stated)	CYP2C9 inh 64.1 (no result: Cav32 inh)
COc1ccc(CC(=O)Nc2nc3ccccc3s2)cc1S(=O)(=O)N1CCOCC1	CYP2C19 inh 76, CYP2C9 inh 64
CCOc1cccc2cc(C(=O)Nc3cc(C)on3)c(=O)oc12	none
Cc1ccc(C(=O)c2cn[nH]c2-c2ccccc2O)cc1	CYP2C19 inh 89.2
CCCN(CCC)C(=O)CC(c1ccc(F)cc1)c1ccco1 (configuration not stated)	CYP2C19 inh 51, CYP2C9 inh 55
Cc1ccc(CNC(=O)CS(=O)Cc2nc(-c3ccccc3C)oc2C)cc1 (configuration not stated)	Cav32 inh -4.5
N#CC1=C(N)OC(c2ccccc2)=C(C#N)C1c1ccc2c(c1)OCO2 (configuration not stated)	none
O=C(COC(=O)C1CCCCC1C(=O)N1CCc2ccccc21)NCc1ccco1 (configuration not stated)	CYP2C19 inh 87.3, CYP2C9 inh 71.1 (no result: HIV Rev-RRE inh)
CC1(C)c2[nH]c3ccccc3c2C[C@@H]2C(=O)N(Cc3ccccc3F)C(=O)N21	none (no result: CYP2C9 act, CYP2C19 inh, HIV Rev-RRE inh, CYP2C19 act, CYP2C9 inh)
COc1ccc(N(CC(=O)N/N=C/c2ccco2)S(=O)(=O)c2ccccc2)cc1	CYP2C19 inh 60
Cc1ccc(S(=O)(=O)N2CCc3ccccc3C2CN2C(=O)c3ccccc3C2=O)cc1 (configuration not stated)	CYP2C19 inh 71.3
Cc1cc(C)c2c(CC(=O)Nc3ccc(Cl)cn3)coc2c1	none
CCOC(=O)C1CCCN(CC(=O)Nc2c(C(=O)OC)[nH]c3ccc(Cl)cc23)C1 (configuration not stated)	CYP2C19 inh 91, CYP2C9 inh 91
COc1ccc2c(c1)CC(C1(O)C(=O)Nc3ccccc31)C2=O (configuration not stated)	CYP2C19 inh 83
O=C1C(c2ccc(F)cc2)N(CC2COc3ccccc3O2)C(=O)CN1C1CCCCC1 (configuration not stated)	none
Cc1ccc2c(c1)C(=O)CCN2	none
CCOC(=O)Cn1ncc(-c2ccccc2)c1N	none (no result: CYP2C9 act, CYP2C19 inh, CYP2C19 act, CYP2C9 inh)
Cc1noc(N)c1C(=O)Nc1ccc(C(C)(C)C)cc1	none
COc1ccc(Cl)cc1NC(=O)c1nc2nc(C)cc(C(F)F)n2n1	CYP2C9 act 3.6
CSc1nc2ccc(NS(=O)(=O)c3ccc(Cl)s3)cc2s1	Cav32 inh -5.6, CYP2C19 inh 100, CYP2C9 inh 100
CCCCCC(=O)N/N=C(\C)c1ccc(Cl)cc1	none
CC1=C(C#N)C(C(F)(F)F)(C(F)(F)F)N=C(c2ccco2)N1	CYP2C19 inh 81.9, CYP2C9 inh 75.0
Cc1ccc(C(=O)CC2(O)C(=O)N(Cc3ccc4c(c3)OCO4)c3ccccc32)cc1 (configuration not stated)	Cav32 inh -7.5, CYP2C19 inh 54
COc1ccc(NC(=O)Cc2ccc(Cl)cc2)cc1NC(=O)c1ccco1	CYP2C19 inh 74, CYP2C9 inh 65
